Measurements from the M2OR odorant receptor database.

Legend:
Settings in all cases: stereoisomer not certain
OR10J5 (Homo sapiens) = molecular target: T1, OR10J5 (Homo sapiens) (UniProt Q8NHC4)
T1 sequence (whole entry): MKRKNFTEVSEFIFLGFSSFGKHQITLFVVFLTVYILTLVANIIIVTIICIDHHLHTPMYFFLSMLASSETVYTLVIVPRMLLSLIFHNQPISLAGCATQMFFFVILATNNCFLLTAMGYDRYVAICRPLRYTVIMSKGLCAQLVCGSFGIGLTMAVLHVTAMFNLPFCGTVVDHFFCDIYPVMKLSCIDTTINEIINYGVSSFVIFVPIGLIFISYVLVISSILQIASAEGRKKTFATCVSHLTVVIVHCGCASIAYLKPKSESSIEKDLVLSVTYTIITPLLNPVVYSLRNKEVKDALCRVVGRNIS
In short: (§1)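 Values were gathered from published papers (main text and supplementary material), with extra details requested from the original authors when needed, and checked for typos and inconsistencies. Each receptor–molecule pair is called responsive (active) if the original authors judged the measured signal statistically different from baseline, and non-responsive (inactive) otherwise. Assay methods varied by source, often transient mammalian cell-line luciferase assays. Recorded details include cell line, G-protein, co-transfected protein and tags.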

OR10H4 (Homo sapiens) = molecular target: T2, OR10H4 (Homo sapiens) (UniProt Q8NGA5)
T2 sequence (whole entry): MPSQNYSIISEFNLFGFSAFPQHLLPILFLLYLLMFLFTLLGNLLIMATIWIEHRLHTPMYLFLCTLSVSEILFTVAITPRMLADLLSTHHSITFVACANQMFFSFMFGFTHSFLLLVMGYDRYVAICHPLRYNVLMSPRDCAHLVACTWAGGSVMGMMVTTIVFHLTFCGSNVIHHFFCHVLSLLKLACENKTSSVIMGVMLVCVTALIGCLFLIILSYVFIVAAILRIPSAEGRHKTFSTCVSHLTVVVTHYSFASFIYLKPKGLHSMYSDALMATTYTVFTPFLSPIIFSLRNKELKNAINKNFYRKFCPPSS
In short: as §1

OR10H5 (Homo sapiens) = molecular target: T3, OR10H5 (Homo sapiens) (UniProt Q8NGA6)
T3 sequence (whole entry): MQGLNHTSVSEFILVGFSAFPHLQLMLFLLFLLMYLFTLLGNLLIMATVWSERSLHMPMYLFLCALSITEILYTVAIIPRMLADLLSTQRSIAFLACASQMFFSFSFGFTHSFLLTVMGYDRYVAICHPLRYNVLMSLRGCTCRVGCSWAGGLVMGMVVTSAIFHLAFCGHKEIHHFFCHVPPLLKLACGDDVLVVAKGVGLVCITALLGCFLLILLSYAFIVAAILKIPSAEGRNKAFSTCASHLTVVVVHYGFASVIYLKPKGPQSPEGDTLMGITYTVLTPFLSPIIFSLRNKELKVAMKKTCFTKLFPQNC
In short: as §1

OR10J1 (Homo sapiens) = molecular target: T4, OR10J1 (Homo sapiens) (UniProt P30954)
T4 sequence (whole entry): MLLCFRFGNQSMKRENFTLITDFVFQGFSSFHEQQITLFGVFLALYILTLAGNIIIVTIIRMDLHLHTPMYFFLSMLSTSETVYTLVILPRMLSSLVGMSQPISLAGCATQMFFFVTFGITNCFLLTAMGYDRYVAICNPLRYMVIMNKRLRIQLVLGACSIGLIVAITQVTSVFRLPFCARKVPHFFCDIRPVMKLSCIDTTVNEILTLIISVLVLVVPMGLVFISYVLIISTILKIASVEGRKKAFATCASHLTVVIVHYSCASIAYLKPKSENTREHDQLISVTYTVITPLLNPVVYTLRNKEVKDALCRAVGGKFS
In short: as §1

OR10J3 (Homo sapiens) = molecular target: T5, OR10J3 (Homo sapiens) (UniProt Q5JRS4)
T5 sequence (whole entry): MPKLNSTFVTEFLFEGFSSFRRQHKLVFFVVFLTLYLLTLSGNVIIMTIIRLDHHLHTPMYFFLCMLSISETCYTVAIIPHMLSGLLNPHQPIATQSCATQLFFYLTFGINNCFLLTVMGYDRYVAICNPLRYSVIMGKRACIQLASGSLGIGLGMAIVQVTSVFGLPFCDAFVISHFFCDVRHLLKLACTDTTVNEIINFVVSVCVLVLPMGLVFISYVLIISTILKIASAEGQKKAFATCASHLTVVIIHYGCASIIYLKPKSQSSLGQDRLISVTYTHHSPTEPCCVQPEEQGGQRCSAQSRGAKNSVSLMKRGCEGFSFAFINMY
In short: as §1

OR10K1 (Homo sapiens) = molecular target: T6, OR10K1 (Homo sapiens) (UniProt Q8NGX5)
T6 sequence (whole entry): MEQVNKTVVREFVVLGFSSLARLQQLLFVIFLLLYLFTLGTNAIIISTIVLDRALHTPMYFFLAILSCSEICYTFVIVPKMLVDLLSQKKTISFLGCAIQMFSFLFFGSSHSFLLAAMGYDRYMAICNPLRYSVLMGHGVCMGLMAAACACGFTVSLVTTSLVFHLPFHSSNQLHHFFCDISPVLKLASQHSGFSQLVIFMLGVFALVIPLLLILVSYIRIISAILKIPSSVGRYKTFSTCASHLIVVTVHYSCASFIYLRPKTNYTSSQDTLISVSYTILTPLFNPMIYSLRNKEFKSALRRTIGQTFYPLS
In short: as §1

OR10P1 (Homo sapiens) = molecular target: T7, OR10P1 (Homo sapiens) (UniProt Q8NGE3)
T7 sequence (whole entry): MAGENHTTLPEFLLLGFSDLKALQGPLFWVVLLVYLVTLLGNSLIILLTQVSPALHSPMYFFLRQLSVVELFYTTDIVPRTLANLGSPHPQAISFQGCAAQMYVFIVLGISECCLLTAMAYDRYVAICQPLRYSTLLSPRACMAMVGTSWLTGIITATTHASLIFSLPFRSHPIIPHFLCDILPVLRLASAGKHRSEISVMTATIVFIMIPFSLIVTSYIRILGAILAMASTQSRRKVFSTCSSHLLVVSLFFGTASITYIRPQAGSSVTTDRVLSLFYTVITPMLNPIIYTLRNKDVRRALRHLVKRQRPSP
In short: as §1

OR10Q1 (Homo sapiens) = molecular target: T8, OR10Q1 (Homo sapiens) (UniProt Q8NGQ4)
T8 sequence (whole entry): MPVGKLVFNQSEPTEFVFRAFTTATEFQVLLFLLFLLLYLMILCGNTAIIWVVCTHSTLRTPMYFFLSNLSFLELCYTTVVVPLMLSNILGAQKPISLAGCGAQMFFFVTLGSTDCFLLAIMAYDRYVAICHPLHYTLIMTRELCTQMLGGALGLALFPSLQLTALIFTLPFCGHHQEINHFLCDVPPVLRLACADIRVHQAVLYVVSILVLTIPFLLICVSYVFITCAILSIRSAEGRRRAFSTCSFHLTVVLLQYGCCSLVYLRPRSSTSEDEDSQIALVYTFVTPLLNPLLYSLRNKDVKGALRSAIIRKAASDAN
In short: as §1

OR10K2 (Homo sapiens) = molecular target: T9, OR10K2 (Homo sapiens) (UniProt Q6IF99)
T9 sequence (whole entry): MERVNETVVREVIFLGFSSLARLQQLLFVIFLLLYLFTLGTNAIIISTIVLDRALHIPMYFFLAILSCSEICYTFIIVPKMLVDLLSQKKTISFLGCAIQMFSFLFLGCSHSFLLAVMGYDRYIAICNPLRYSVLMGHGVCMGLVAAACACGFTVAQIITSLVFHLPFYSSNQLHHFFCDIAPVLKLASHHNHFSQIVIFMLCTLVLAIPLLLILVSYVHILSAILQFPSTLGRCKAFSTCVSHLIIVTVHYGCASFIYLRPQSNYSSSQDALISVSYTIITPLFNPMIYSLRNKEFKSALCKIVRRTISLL
In short: as §1

OR10J4 (Homo sapiens) = OR10J4 (Homo sapiens) (UniProt P0C629)
In short: as §1

Measured: odorant receptor agonist call

Chain of OR10J4 (Homo sapiens) (P0C629 whole entry F198I): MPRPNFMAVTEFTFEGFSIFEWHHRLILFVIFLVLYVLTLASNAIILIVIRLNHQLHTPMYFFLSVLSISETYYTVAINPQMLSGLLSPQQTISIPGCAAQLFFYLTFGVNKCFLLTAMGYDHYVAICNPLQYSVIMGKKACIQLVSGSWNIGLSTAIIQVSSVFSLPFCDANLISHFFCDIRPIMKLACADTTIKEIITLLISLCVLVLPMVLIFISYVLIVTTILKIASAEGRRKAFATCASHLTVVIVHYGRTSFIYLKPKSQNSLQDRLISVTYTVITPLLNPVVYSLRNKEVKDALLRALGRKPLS

CCCCCCCC(C)=O
inactive: OR10J5 (Homo sapiens)

CCC1OC(C)=C(O)C1=O (centres undefined)
not listed: OR10K2 (Homo sapiens) | OR10J4 (Homo sapiens)
inactive: all other assays above

CCCCCCO
inactive: OR10J5 (Homo sapiens)

CCCCCCC(C)=O
inactive: OR10J5 (Homo sapiens)

CCCCCCCCO
inactive: OR10J5 (Homo sapiens)

CCC(=O)C(=O)CC
inactive: OR10J5 (Homo sapiens)

CCCCCCC=CCCC=O
not listed: OR10K2 (Homo sapiens) | OR10J4 (Homo sapiens)
inactive: all other assays above

CCCCC(C)=O
inactive: OR10J5 (Homo sapiens)

CCCCCC=O
inactive: OR10J5 (Homo sapiens)

CCCCC(S)C(C)CO (centres undefined)
active: OR10J5 (Homo sapiens)
not listed: OR10J4 (Homo sapiens)
inactive: all other assays above

CCCC(S)CCOC(C)=O (centres undefined)
not listed: OR10K2 (Homo sapiens) | OR10J4 (Homo sapiens)
inactive: all other assays above

CCCCCCCC(=O)[O-].[H+]
inactive: OR10J5 (Homo sapiens)

CCCC(C)=O
inactive: OR10J5 (Homo sapiens)

CC1CCCCCCCCCCCCC(=O)C1 (centres undefined)
not listed: OR10J1 (Homo sapiens)
inactive: all other assays above

CC1=NC(C)C(C)S1 (centres undefined)
not listed: OR10K2 (Homo sapiens) | OR10J4 (Homo sapiens)
inactive: all other assays above
